# From PubChem BioAssay
# Compounds with a hit are over-represented: about 1.9% of the library has one in this group of screens.
# RanGTP-Impb inh = disruptors of Ran-importin-beta complex formation – biochemical, FRET, CFP-Ran, YFP-importin-beta, homogeneous, primary screen. 300,000 compounds, 1.1% hits. inhibition, % (concentration not given with the values). cell-free CFP-Ran/YFP-importin-beta FRET ratio;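 active means more than half of the replicate wells show a fall in the fluorescence ratio signal beyond about 16%, limit read from the data, passing the limit was not always enough; inconclusive means exactly half of the replicate wells pass the set limit; inactive means fewer than half of replicates pass the limit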;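 further: 0% = DMSO wells and 100% = Ran loaded with GDP instead of GTP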
# Runt-SMMHC FRET = blocks binding of human RUNX1 Runt domain to CBFb-SMMHC. Q01196+Q13951. Cerulean-Runt/Venus-CBFb-SMMHC FRET ratio 530/480, 1 h. inhibition, % at 20 µM. 220,000 compounds, 0.74% hits. AID 1434;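 active means mean inhibition across duplicate retests at 20 µM reaching about 50%, limit read from the data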;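 further: 0% = DMSO wells and 100% = wells with excess untagged CBFb-SMMHC; inhibitors lower the FRET ratio by blocking Runt binding to CBFb-SMMHC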
# Runt-CBFb FRET = Runt domain-CBFb interaction inhibition | 220,000 compounds, 0.46% hits | Q01196+Q13951 | inhibition, % at 20 µM | Cerulean-Runt/Venus-CBFb FRET ratio 530/480, 1 h;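 active means inhibition over about 50% at 20 µM in the single-dose screen, limit read from the data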;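 further: 0% = DMSO wells and 100% = excess unlabeled CBFb competitor control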
#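 Assay system: Cerulean-Runt domain fusion protein, energy donor; Signal: fluorescence energy transfer, 422 nm excitation, 530/480 nm emission; Timing: 1 h compound exposure, room temperature; Control set: unlabeled CBFb; Medium: Tris buffer pH 7.5 with salts and BSA; Compound: single test concentration of 20 µM, 1% DMSO final; Probe or stimulus: Venus-CBFb 100 nM.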
# Hck Nef HTS = human Hck-Nef kinase inhibition | P08631 | Recombinant Hck-YEEI plus Nef, Z-Lyte FRET kinase assay | inhibition, % at 20 µM | 220,000 compounds, 0.68% hits | AID 463187;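 active means Hck-Nef kinase inhibition above about 50%, limit read from the data; inactive means inhibition below that limit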;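 further: 0% = DMSO with Hck plus Nef and 100% = Hck alone without Nef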
# Target sequence (P08631 whole entry, looked up): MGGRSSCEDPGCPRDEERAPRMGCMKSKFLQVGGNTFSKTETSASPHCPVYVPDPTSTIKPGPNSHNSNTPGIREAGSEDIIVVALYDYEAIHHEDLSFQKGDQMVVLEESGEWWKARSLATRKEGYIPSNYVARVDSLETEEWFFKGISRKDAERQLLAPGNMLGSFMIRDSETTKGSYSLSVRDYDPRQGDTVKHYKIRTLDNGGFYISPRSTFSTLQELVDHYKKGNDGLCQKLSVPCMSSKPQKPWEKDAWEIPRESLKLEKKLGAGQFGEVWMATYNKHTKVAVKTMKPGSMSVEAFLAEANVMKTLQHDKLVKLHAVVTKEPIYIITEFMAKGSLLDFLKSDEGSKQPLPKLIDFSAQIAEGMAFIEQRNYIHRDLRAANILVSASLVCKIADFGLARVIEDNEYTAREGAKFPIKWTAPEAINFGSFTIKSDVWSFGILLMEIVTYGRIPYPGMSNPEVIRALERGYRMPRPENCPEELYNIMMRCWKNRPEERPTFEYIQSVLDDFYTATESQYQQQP
# Starred values were filed as active, the others as inactive; u = inconclusive; x = no result shown.
SMILES,RanGTP-Impb inh,Runt-SMMHC FRET,Runt-CBFb FRET,Hck Nef HTS
CCOCCCn1c(=N)c(C(N)=S)cc2c(=O)n3cccc(C)c3nc21,173*,x,18,19
COc1ccc(S(=O)(=O)N2CCN(C(=O)N3CCOCC3)C2C)cc1 (stereo unspecified),0,x,x,x
N#C/C(=C\c1cn(CCOc2ccccc2)c2ccccc12)C(=O)NCc1ccco1,7,-10,-18,2
O=C(c1ccco1)N1C(=O)c2cccc3cccc1c23,x,-6,-2,6
COC(=O)CSc1nc2sc3c(c2c(=O)n1C1CCCCC1)CCN(C)C3,26*,32,13,-1
O=C(NNc1cc(N2CCOCC2)nc(N2CCOCC2)n1)c1ccc(Cl)cc1Cl,76*,-5,4,2
CSc1nc2ncc3c(n2n1)CC(C)(C)CC3=O,u,-2,0,-12
O=C(CN1C(=O)NC2(CCCC2)C1=O)N1CCN(S(=O)(=O)c2ccccc2[N+](=O)[O-])CC1,8,x,x,x
COc1ccc(S(=O)(=O)Nc2ccc(C)cn2)cc1,5,x,x,x
O=C1C=C(NCc2ccccc2)CCC1,u,0,2,4
COc1ccc(CCNC(=O)c2cc3c(=O)n4cccc(C)c4nc3n(Cc3ccncc3)c2=N)cc1,x,132*,105*,x
COCCCNC(=S)N1CCCN(c2nc3cc(C)c(C)cc3cc2C#N)CC1,57*,21,16,26
c1ccc(N2CCN(c3nc4cc5c(cc4s3)OCCO5)CC2)cc1,9,3,1,0
C=CCn1c2ccccc2c(=O)c2cc(C#Cc3ccsc3)ccc21,24*,x,x,x
O=c1oc2ccccc2c(O)c1/C=C1\C=Nc2ccccc21,-3,-4,3,11
CCOC(=O)C1=C(CSc2nc3c(cc2C#N)CN(C)CC3)OC(N)=C(C#N)C1c1ccccc1 (stereo unspecified),32*,104*,45,3
CCOc1cc2nc3c4ccccc4n(C)c3nc2cc1OCC,38*,-39,4,-2
Cc1ccc2nc3c(cc(C(=O)NCCN4CCOCC4)c(=N)n3CCCN3CCOCC3)c(=O)n2c1,143*,x,x,x
CC(=O)Oc1c(/C=C(\C#N)C(N)=O)[nH]c2ccccc12,16*,20,34,15
CCOC(=O)c1cc2c(=O)n3ccccc3nc2n(CCOC)c1=NC(=O)c1ccncc1,96*,63*,62*,48
CC(C)CNC(=S)N(CCCO)Cc1cc2cc3c(cc2[nH]c1=O)OCCO3,31*,x,x,x
O=C(NCc1ccco1)/C(=C/c1ccc(Br)cc1)NC(=O)c1ccco1,23*,x,x,x
CCOC(=O)C1=C(CSc2nc(CC)c(C)cc2C#N)OC(N)=C(C#N)C1c1ccccc1 (stereo unspecified),22*,45,25,11
COc1ccc2c(c1)c1ccc3c(c1n2C)C(=O)C=CC3=O,x,41,64*,18
CCCC1C2CN(C(C)C)CC=C2C(C#N)=C(N)C1(C#N)C#N (stereo unspecified),89*,40,12,28
SMILES,RanGTP-Impb inh,Runt-SMMHC FRET,Runt-CBFb FRET,Hck Nef HTS
COC(=O)c1cc(C)nc(N)c1C#N,2,10,9,-14
C=CCn1c(N)c(C(=O)Nc2cccc(C)c2)c2nc3ccccc3nc21,22*,8,6,13
Cc1cc(C)cc(NC(=O)CN2CCN(c3ccccc3)CC2)c1,5,x,x,x
Cc1cc(/C=C2\SC(=S)N(C)C2=O)c(C)n1-c1ccc(O)cc1,37*,-52,-16,3
O=C(OCc1ccccc1)N1CCc2ccccc21,-1,x,x,x
Cc1onc(-c2c(Cl)cccc2Cl)c1C(=O)NCC1CCCO1 (stereo unspecified),-3,3,-1,1
CC(C)CC1C(C#N)=C(N)SC(N)=C1C#N,41*,8,6,1
CCOc1ccc(NC(=O)CCC(=O)O)cc1,24*,0,2,1
CCOC(=O)/C(C#N)=C/c1c(N2CCN(Cc3ccc4c(c3)OCO4)CC2)nc2c(C)cccn2c1=O,-36,-17,-11,10
c1ccc(-c2nnc(-c3ccncc3)o2)cc1,0,1,0,2
COc1nc(NCCc2ccc(OC)c(OC)c2)nc(OC)n1,6,3,0,2
CCOC(=O)c1cc2c(=O)n3ccccc3nc2n(CCCOC)c1=NC(=O)c1cccnc1,46*,88*,133*,19
CCn1nc(C)cc1Nc1ccccc1,37*,-4,2,-8
C=CCNC(=O)C1COc2ccccc2O1 (stereo unspecified),2,1,0,-1
O=C(O)C(=O)/C(=C\c1ccsc1)c1ccc2ccccc2n1,20*,x,x,x
Cc1ccc2c(c1)c1ccc3c(c1n2C)C(=O)C=CC3=O,x,32,55*,13
CN(C)CCNC(=O)c1cc2c(s1)-c1ccccc1OC2,2,10,4,8
CCOc1cc(C(=O)NC2CCCCCCC2)cc(OCC)c1OCC,-1,x,x,x
Cc1cc(S(=O)(=O)N2CCN(c3ccccc3C)CC2)ccc1F,-2,-1,-1,6
Fc1ccc(Nc2nc3ccccc3s2)cc1,3,-2,0,12
CCCn1c(C)nc2c(c1=O)c1nc3ccccc3nc1n2CCC1=CCCCC1,1,64*,22,5
CC1(c2ccccc2Cl)NC(=O)N(CC(=O)NCc2ccco2)C1=O (stereo unspecified),0,2,1,19
CCO[C@@H]1OC(C(=O)NC2CC2)=C[C@H](C2CC2)[C@H]1CCCO,30*,0,-1,26
COc1ccc(NC(=O)c2nc[nH]c2C(=O)N2CCN(C(=O)OC(C)(C)C)CC2)cc1,25*,0,0,30
O=C(N/N=C/c1cn(Cc2ccccc2)c2ccccc12)c1cccnc1,0,-4,-7,2
SMILES,RanGTP-Impb inh,Runt-SMMHC FRET,Runt-CBFb FRET,Hck Nef HTS
CCC(=O)Nc1sc2c(c1C(=O)OC)CCN(Cc1ccccc1)C2,92*,x,x,x
Cc1nn(C(=O)c2ccco2)c(C)c1Sc1ccccc1,6,-2,53*,-2
NC(=O)c1ccsc1NC(=O)CCS(=O)(=O)c1ccc(F)cc1,4,x,x,x
O=C1C/C(=C\c2c(F)cccc2Cl)N2CCC1CC2,53*,-5,-1,13
C=CCn1c(NC(=O)c2ccccc2Cl)c(C#N)c2nc3ccccc3nc21,124*,86*,26,6
CCc1ccc2c(c1)C(c1ccc([N+](=O)[O-])cc1)=NNC(c1ccc(C)cc1)=N2,0,3,2,1
Cn1c(=O)c2c(ncn2CC(=O)N2CCN(C(=O)c3ccco3)CC2)n(C)c1=O,0,-2,2,8
CC1CCCC(C)N1C(=O)COC(=O)C1CCN(S(=O)(=O)c2ccc3c(c2)OCCO3)CC1 (stereo unspecified),-2,x,x,x
Cc1cccn2c(=O)c3cc(C(=O)NCc4ccco4)c(=N)n(C4CCCCC4)c3nc12,130*,x,x,x
